The source of these data is ChEMBL document CHEMBL1123497, “Structure-activity studies of 4,6-disubstituted 2-(morpholinocarbonyl)furo[3,2-b]indole derivatives with analgesic and antiinflammatory activities” (1986).

Molecules are shown by their SMILES.

Common to all, as to format: functional
The species entered for experiment [1] is Rattus norvegicus. Nature of the experiment: Compound was evaluated for analgesic activity in Randall-Selitto test in inflamed foot rats. An outline of the steps: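 Groups of six male Wistar rats (90–110 g) received 20% yeast suspension (0.1 mL/rat) subplantar into the right hind paw, then oral drug 120 min later. Pain threshold was read every 60 min for 240 min. A rise of more than 50% over the control group counted as positive. ED50 and 95% confidence limits came from Litchfield–Wilcoxon.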

For experiment [2], the species on record is Mus musculus. The experiment can be described thus: Compound was evaluated for analgesic activity in Pressure test in mice. An outline of the steps:
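Groups of 10 male ddY mice (19–24 g) were dosed orally, and pain threshold to pressure was measured every 30 min for 120 min. A postdrug threshold raised more than 50% over the predrug value counted as positive. ED50 and 95% confidence limits came from Litchfield–Wilcoxon.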

For experiment [3], the system named is Rattus norvegicus. The experiment can be described thus: Compound was evaluated for antiinflammatory activity in rats by carrageenan edema test. An outline of the steps:
(§1)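 Groups of six male Wistar rats (130–170 g) were dosed orally 60 min before a subplantar injection of 0.5% λ-carrageenin suspension (0.1 mL/rat) into the left hind paw. Foot volume was measured every 60 min for 360 min, and % swelling was compared with controls. ED50 and 95% confidence limits came from Litchfield–Wilcoxon. Screening used % edema inhibition at 100 mg/kg po.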
On the technique in general: The carrageenan paw model is a standard test of acute inflammation.

The species named for experiment [4] is Rattus norvegicus. Nature of the experiment: Compound was evaluated for antipyretic activity in rats by yeast induced fever test. An outline of the steps: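 Groups of six male Wistar rats (190–210 g) received 7.5% yeast suspension sc (10 mL/kg). Rats whose temperature rose by more than 1 °C were dosed orally 180 min later. Body temperature was recorded automatically every 60 min for 360 min, and % inhibition was compared with controls. ED50 and 95% confidence limits came from Litchfield–Wilcoxon.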

The species named for experiment [5] is Mus musculus. Nature of the experiment: Inhibition of acetic acid induced writhing in mice. Summed up: (§2)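 Mice received drug orally 30 min before an ip injection of 0.7% acetic acid (10 mL/kg). Writhes were counted 10–20 min after injection, and % inhibition was taken against a control group. ED50 and 95% confidence limits came from the Litchfield–Wilcoxon method.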

For experiment [6], the species on record is Mus musculus. Nature of the experiment: Compound was evaluated for analgesic activity in Acetic acid writhing assay in mice. An outline of the steps: as §2
A general note: In writhing tests, fewer writhes than in controls are read as antinociception.

Experiment [7] is filed under the species Rattus norvegicus. The experiment can be described thus: Compound was evaluated for analgesic activity in Randall-Selitto test in normal foot rats.
Experiment [8] relates to Rattus norvegicus. The experiment can be described thus: Antiinflammatory activity by Carrageenan edema assay in rats. Also noted: concentration or dose not given beside the values; unit not given here. An outline of the steps: as §1
For experiment [9], the species on record is Rattus norvegicus. Nature of the experiment: Compound was evaluated for analgesic activity in Adjuvant-induced arthritic pain test in rats. Summed up: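 Groups of six male SD rats (160–200 g) received 0.5% Mycobacterium butyricum suspension (0.1 mL/rat) intradermally into the distal tail. After 15–18 days, rats that vocalized on gentle flexion were dosed orally, and the pain response was checked every 60 min for 300 min. Absence of response counted as positive. ED50 and 95% confidence limits came from Litchfield–Wilcoxon.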

Experiment [10] is filed under the species Mus musculus. Nature of the experiment: Analgesic activity by acetic acid writhing assay in mice. Further details: concentration or dose not given beside the values. An outline of the steps:
as §2

Experiment [11] has as its system Rattus norvegicus. The experiment can be described thus: Compound was evaluated for antiinflammatory activity by Carrageenan edema assay in rats. Summed up: as §1

As a reminder, the ED50 is the dose at which the effect has come halfway, by size or by number of responders. As to `CCCCC(CC)C(=O)n1c2cc(C(F)(F)F)ccc2c2oc(C(=O)N3CCOCC3)cc21` (configuration not stated), the ED50 in the experiment filed under Rattus norvegicus [1] amounted to 1.7 mg/kg; in the experiment listed under Mus musculus [2] it was 7 mg/kg; in the experiment with Rattus norvegicus [3], 5.4 mg/kg; in the experiment filed under Rattus norvegicus [4], 0.059 mg/kg; in the experiment listed under Mus musculus [5], 0.7 mg/kg; in the experiment filed under Mus musculus [6], 0.7 mg/kg. Further, the ED50 in the experiment listed under Rattus norvegicus [7] stood at 5.9 mg/kg; in the experiment filed under Rattus norvegicus [9], 1.7 mg/kg. The Inhibition turned out to be 3 in the experiment with Rattus norvegicus [8] and 3% in the experiment listed under Mus musculus [10].
`COC(=O)n1c2ccccc2c2oc(C(=O)N3CCOCC3)cc21`: the values for the Inhibition in the experiment on Rattus norvegicus [11] and in the experiment listed under Mus musculus [10] were 2% and 1%, respectively.
